Converted amounts (≈) assume the structure as drawn.
Key:
Assay type in all cases: functional
Streptococcus pneumoniae [1] = test: Antibacterial activity against Streptococcus pneumoniae M318 overexpressing patA, patB and inactivated patA with single mutation by standardized agar doubling dilution method
In short: (§1)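 MICs were determined by agar doubling dilution following BSAC guidelines, with no efflux inhibitor. Strains were grown in brain heart infusion broth for 24 h at 37°C in 5% CO2. Species identity was confirmed by Gram stain, optochin sensitivity and capsule test. Control strain R6 was tested alongside.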

Streptococcus pneumoniae [2] = test: Antibacterial activity against fluoroquinolone, dye-resistant Streptococcus pneumoniae M42 overexpressing patA, patB by standardized agar doubling dilution method in presence of 20 ug/ml reserpine efflux pump inhibitor
In short: (§2)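 MIC by agar doubling dilution following BSAC guidelines. Strains grown in brain heart infusion broth 24 h at 37°C in 5% CO2. Where an efflux pump inhibitor applies, MIC redetermined with reserpine at 20 μg/ml or sodium orthovanadate at 50 μM. Synergy taken as a fall in MIC of ≥2 dilutions with inhibitor present. Dye resistance defined relative to R6 (both dyes ≥2 dilutions higher).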

Streptococcus pneumoniae [3] = test: Antibacterial activity against Streptococcus pneumoniae M318 overexpressing patA, patB and inactivated patA with single mutation by standardized agar doubling dilution method in presence of 20 ug/ml reserpine efflux pump inhibitor
In short: (§3)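 MICs were determined by BSAC agar doubling dilution in the presence of reserpine at 20 μg/ml. Strains were grown in BHI broth for 24 h at 37°C in 5% CO2, with R6 as control. Synergy was defined as an MIC drop of ≥2 dilutions with the inhibitor.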

Streptococcus pneumoniae [4] = test: Antibacterial activity against Streptococcus pneumoniae M46A overexpressing patA, patB and inactivated patA with single mutation by standardized agar doubling dilution method; in short: as §1
Streptococcus pneumoniae [5] = test: Antibacterial activity against Streptococcus pneumoniae M316 overexpressing patA, patB and inactivated patA with single mutation by standardized agar doubling dilution method; in short: as §1
Streptococcus pneumoniae [6] = test: Antibacterial activity against Streptococcus pneumoniae M55B overexpressing patA, patB and inactivated patB with single mutation by standardized agar doubling dilution method in presence of 20 ug/ml reserpine efflux pump inhibitor; in short: as §3
Streptococcus pneumoniae [7] = test: Antibacterial activity against dye-resistant Streptococcus pneumoniae M55 DR overexpressing patA, patB by standardized agar doubling dilution method; in short: as §1
Streptococcus pneumoniae [8] = test: Antibacterial activity against Streptococcus pneumoniae M301 overexpressing patA, patB and inactivated patA with single mutation by standardized agar doubling dilution method
In short: (§4)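 MICs determined by BSAC standardized agar doubling dilution. Strains were grown in brain heart infusion broth for 24 h at 37°C in 5% CO2. Inhibitor arms had reserpine at 20 μg/ml or sodium orthovanadate at 50 μM in the agar. Mutants were made by transforming magellan2 insertion amplimers into clinical isolates and selecting on spectinomycin 100 mg/liter, with a no-DNA spontaneous-mutation control.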

Streptococcus pneumoniae [9] = test: Antibacterial activity against wild type Streptococcus pneumoniae M3 NCTC 7466 type 2 by standardized agar doubling dilution method; in short: as §2
Streptococcus pneumoniae [10] = test: Antibacterial activity against fluoroquinolone, dye-resistant Streptococcus pneumoniae M45 overexpressing patA, patB by standardized agar doubling dilution method in presence of 20 ug/ml reserpine efflux pump inhibitor; in short: as §2
Streptococcus pneumoniae [11] = test: Antibacterial activity against fluoroquinolone, dye-resistant Streptococcus pneumoniae M297 overexpressing patA, patB by standardized agar doubling dilution method in presence of 20 ug/ml reserpine efflux pump inhibitor; in short: as §2
Streptococcus pneumoniae [12] = test: Antibacterial activity against Streptococcus pneumoniae M305 overexpressing patA, patB and inactivated patB with single mutation by standardized agar doubling dilution method in presence of 50 uM sodium orthovanadate efflux pump inhibitor; in short: as §4
Streptococcus pneumoniae [13] = test: Antibacterial activity against Streptococcus pneumoniae M302 overexpressing patA, patB and inactivated patA with single mutation by standardized agar doubling dilution method in presence of 50 uM sodium orthovanadate efflux pump inhibitor; in short: as §4
Streptococcus pneumoniae [14] = test: Antibacterial activity against fluoroquinolone, dye-resistant Streptococcus pneumoniae M86 overexpressing patA, patB by standardized agar doubling dilution method; in short: as §2
Streptococcus pneumoniae [15] = test: Antibacterial activity against Streptococcus pneumoniae M309 overexpressing patA, patB and inactivated patB with single mutation by standardized agar doubling dilution method; in short: as §4
Streptococcus pneumoniae [16] = test: Antibacterial activity against fluoroquinolone-resistant Streptococcus pneumoniae M79 FQ-R overexpressing patA, patB by standardized agar doubling dilution method
In short: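 Clinical S. pneumoniae isolates grown in BHI broth 24 h at 37°C in 5% CO2. MICs by agar doubling dilution per BSAC guidelines, alone or with efflux inhibitor reserpine (20 μg/ml) or sodium orthovanadate (50 μM). Synergy defined as ≥2-dilution MIC reduction in presence of inhibitor.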

Streptococcus pneumoniae [17] = test: Antibacterial activity against Streptococcus pneumoniae M314 overexpressing patA, patB and inactivated patA with single mutation by standardized agar doubling dilution method in presence of 20 ug/ml reserpine efflux pump inhibitor; in short: as §4
Streptococcus pneumoniae [18] = test: Antibacterial activity against Streptococcus pneumoniae M45B overexpressing patA, patB and inactivated patB with single mutation by standardized agar doubling dilution method in presence of 50 uM sodium orthovanadate efflux pump inhibitor
In short: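 MICs were determined by BSAC agar doubling dilution in the presence of sodium orthovanadate at 50 μM. Cultures were grown in BHI broth for 24 h at 37°C in 5% CO2, with R6 as control. Synergy was defined as an MIC reduction of ≥2 dilutions with the inhibitor present.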

Streptococcus pneumoniae [19] = test: Antibacterial activity against Streptococcus pneumoniae M317 overexpressing patA, patB and inactivated patB with single mutation by standardized agar doubling dilution method; in short: as §1
Streptococcus pneumoniae [20] = test: Antibacterial activity against Streptococcus pneumoniae M319 overexpressing patA, patB and inactivated patB with single mutation by standardized agar doubling dilution method in presence of 20 ug/ml reserpine efflux pump inhibitor; in short: as §3
Streptococcus pneumoniae [21] = test: Antibacterial activity against Streptococcus pneumoniae M315 overexpressing patA, patB and inactivated patA with single mutation by standardized agar doubling dilution method; in short: as §4
Streptococcus pneumoniae [22] = test: Antibacterial activity against fluoroquinolone-resistant Streptococcus pneumoniae M97 FQ-R overexpressing patA, patB by standardized agar doubling dilution method in presence of 50 uM sodium orthovanadate efflux pump inhibitor
In short: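 MIC by agar doubling dilution per BSAC guidelines; strains pregrown in brain heart infusion broth 24 h, 37°C, 5% CO2. MICs measured alone and with efflux pump inhibitors reserpine (20 μg/ml) or sodium orthovanadate (50 μM); synergy defined as ≥2-dilution MIC reduction in presence of inhibitor.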

Streptococcus pneumoniae [23] = test: Antibacterial activity against Streptococcus pneumoniae M298 overexpressing patA, patB and inactivated patA with single mutation by standardized agar doubling dilution method in presence of 20 ug/ml reserpine efflux pump inhibitor; in short: as §4
Streptococcus pneumoniae [24] = test: Antibacterial activity against Streptococcus pneumoniae M300 overexpressing patA, patB and inactivated patA with single mutation by standardized agar doubling dilution method in presence of 50 uM sodium orthovanadate efflux pump inhibitor; in short: as §4
Streptococcus pneumoniae [25] = test: Antibacterial activity against Streptococcus pneumoniae M46A overexpressing patA, patB and inactivated patA with single mutation by standardized agar doubling dilution method in presence of 20 ug/ml reserpine efflux pump inhibitor; in short: as §3
Streptococcus pneumoniae [26] = test: Antibacterial activity against fluoroquinolone, dye-resistant Streptococcus pneumoniae M42 overexpressing patA, patB by standardized agar doubling dilution method; in short: as §2
Streptococcus pneumoniae [27] = test: Antibacterial activity against fluoroquinolone, dye-resistant Streptococcus pneumoniae M296 overexpressing patA, patB by standardized agar doubling dilution method; in short: as §2

Work on O=C(O)c1cn(C2CC2)c2cc(N3CCNCC3)c(F)cc2c1=O [CIPROFLOXACIN] yielded an MIC (Streptococcus pneumoniae [1]) of 16 µg/mL (≈ 48.3 µM), an MIC (Streptococcus pneumoniae [2]) of 32 µg/mL and an MIC (Streptococcus pneumoniae [3]) of 16 µg/mL. It also gave an MIC (Streptococcus pneumoniae [4]) of 0.12 µg/mL (≈ 0.362 µM), an MIC (Streptococcus pneumoniae [5]) of 8 µg/mL (≈ 24.1 µM) and an MIC (Streptococcus pneumoniae [6]) of 2 µg/mL. For the same molecule, the MIC (Streptococcus pneumoniae [7]) was 0.25 µg/mL (≈ 0.754 µM), the MIC (Streptococcus pneumoniae [8]) was 8 µg/mL (≈ 24.1 µM) and the MIC (Streptococcus pneumoniae [9]) was 1 µg/mL (≈ 3.02 µM). The MIC (Streptococcus pneumoniae [10]) was 1 µg/mL, the MIC (Streptococcus pneumoniae [11]) was 2 µg/mL and the MIC (Streptococcus pneumoniae [12]) was 8 µg/mL. The MIC (Streptococcus pneumoniae [13]) was 4 µg/mL, the MIC (Streptococcus pneumoniae [14]) was 2 µg/mL (≈ 6.04 µM) and the MIC (Streptococcus pneumoniae [15]) was 4 µg/mL (≈ 12.1 µM). It also gave an MIC (Streptococcus pneumoniae [16]) of 32 µg/mL (≈ 96.6 µM), an MIC (Streptococcus pneumoniae [17]) of 8 µg/mL and an MIC (Streptococcus pneumoniae [18]) of 1 µg/mL. For the same molecule, the MIC (Streptococcus pneumoniae [19]) was 8 µg/mL (≈ 24.1 µM), the MIC (Streptococcus pneumoniae [20]) was 16 µg/mL and the MIC (Streptococcus pneumoniae [21]) was 2 µg/mL (≈ 6.04 µM). The MIC (Streptococcus pneumoniae [22]) was 8 µg/mL, the MIC (Streptococcus pneumoniae [23]) was 8 µg/mL and the MIC (Streptococcus pneumoniae [24]) was 2 µg/mL. The MIC (Streptococcus pneumoniae [25]) was 0.12 µg/mL, the MIC (Streptococcus pneumoniae [26]) was 64 µg/mL (≈ 193 µM) and the MIC (Streptococcus pneumoniae [27]) was 2 µg/mL (≈ 6.04 µM).
Molecule CC[n+]1c(-c2ccccc2)c2cc(N)ccc2c2ccc(N)cc21.[Br-] [HOMIDIUM BROMIDE] has an MIC (Streptococcus pneumoniae [1]) of 0.5 µg/mL, an MIC (Streptococcus pneumoniae [2]) of 0.5 µg/mL and an MIC (Streptococcus pneumoniae [3]) of 0.5 µg/mL. The MIC (Streptococcus pneumoniae [4]) was 0.5 µg/mL, the MIC (Streptococcus pneumoniae [5]) was 0.25 µg/mL and the MIC (Streptococcus pneumoniae [6]) was 0.5 µg/mL. The MIC (Streptococcus pneumoniae [7]) was 16 µg/mL, the MIC (Streptococcus pneumoniae [8]) was 0.5 µg/mL and the MIC (Streptococcus pneumoniae [9]) was 2 µg/mL. For the same molecule, the MIC (Streptococcus pneumoniae [10]) was 0.5 µg/mL, the MIC (Streptococcus pneumoniae [11]) was 0.5 µg/mL and the MIC (Streptococcus pneumoniae [12]) was 0.25 µg/mL. For the same molecule, the MIC (Streptococcus pneumoniae [13]) was 0.5 µg/mL, the MIC (Streptococcus pneumoniae [14]) was 4 µg/mL and the MIC (Streptococcus pneumoniae [15]) was 16 µg/mL. The MIC (Streptococcus pneumoniae [16]) was 2 µg/mL, the MIC (Streptococcus pneumoniae [17]) was 0.5 µg/mL and the MIC (Streptococcus pneumoniae [18]) was 0.5 µg/mL. It also gave an MIC (Streptococcus pneumoniae [19]) of 0.5 µg/mL, an MIC (Streptococcus pneumoniae [20]) of 0.5 µg/mL and an MIC (Streptococcus pneumoniae [21]) of 0.25 µg/mL. The MIC (Streptococcus pneumoniae [22]) was 1 µg/mL, the MIC (Streptococcus pneumoniae [23]) was 0.5 µg/mL and the MIC (Streptococcus pneumoniae [24]) was 0.5 µg/mL. It also gave an MIC (Streptococcus pneumoniae [25]) of 0.5 µg/mL, an MIC (Streptococcus pneumoniae [26]) of 8 µg/mL and an MIC (Streptococcus pneumoniae [27]) of 8 µg/mL.

— ChEMBL document CHEMBL1687824, “Overexpression of patA and patB, which encode ABC transporters, is associated with fluoroquinolone resistance in clinical isolates of Streptococcus pneumoniae” (2011)
